dFosB act: activators of delta FosB homodimer, primary screen, biochemical, fluorescence polarization, TAMRA-CDK5 oligo, single point; Protein FosB (Mus musculus), P13346; purified delta FosB; percent of positive-control signal above neutral wells; activation, % at 25 µM; 340,000 compounds, 0.99% hits; AID 493131, 2011;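 active = mean activation above about 17%, with every replicate also reaching it, limit read from the data, passing the limit was not always enough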
Target sequence (P13346 whole entry, looked up): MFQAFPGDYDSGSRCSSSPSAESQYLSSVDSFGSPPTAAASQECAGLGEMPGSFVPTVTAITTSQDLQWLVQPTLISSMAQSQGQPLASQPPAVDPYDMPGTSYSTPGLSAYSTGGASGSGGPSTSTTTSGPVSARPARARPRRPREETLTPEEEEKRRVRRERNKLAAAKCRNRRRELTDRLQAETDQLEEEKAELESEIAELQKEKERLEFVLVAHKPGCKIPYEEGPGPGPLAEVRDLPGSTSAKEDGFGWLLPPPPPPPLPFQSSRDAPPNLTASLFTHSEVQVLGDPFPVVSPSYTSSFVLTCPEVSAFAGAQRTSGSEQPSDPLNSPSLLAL
S100A4 inh HTS: inhibitors of S100A4-myosin IIA peptide binding, primary screen, biochemical, fluorescence polarization, TAMRA-MyoIIA peptide. Protein S100-A4 (Homo sapiens), P26447. 360,000 compounds, 0.14% hits. AID 652163, 2013. inhibition, % at 10.7 µM;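 active = mean inhibition of at least 70% across replicates, with every replicate also reaching that level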
Target sequence (P26447 whole entry, looked up): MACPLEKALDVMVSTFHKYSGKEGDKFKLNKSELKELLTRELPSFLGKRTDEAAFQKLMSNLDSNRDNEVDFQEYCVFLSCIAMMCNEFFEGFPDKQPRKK
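assay system = human S100A4 monomer with TAMRA-labelled myosin IIA peptide | also added = labelled myosin peptide probe, 5 nM | incubation = 5 min between mix addition and reading | control set = DMSO and TFP controls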
CDK5 inh: inhibitors of human CDK5/p35 kinase, primary screen, biochemical, single concentration | Cyclin-dependent kinase 5 (Homo sapiens) + Cyclin-dependent kinase 5 activator 1 (Homo … | Recombinant CDK5/p35, ADP-Glo luminescence, 60 min | inhibition, % at 10 µM | 330,000 compounds, 0.01% hits | AID 488839, 2010;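 active = highest replicate inhibition of at least 50% and at least 75% of replicates reaching 50%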;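 also: plate controls were DMSO neutral control for no effect and GW8510 at 10 µM for full effect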
CAL PDZ FP-1: CAL PDZ peptide-binding inhibitors, primary screen, biochemical, fluorescence polarization, Cer-tagged CAL PDZ, HTS; Golgi-associated PDZ and coiled-coil motif-containing protein (Homo sapiens), Q9HD26; purified CAL PDZ, TMR-peptide fluorescence polarization, 1 h; inhibition, % at 20 µM; 330,000 compounds, 0.02% hits;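 active = highest replicate inhibition of at least 40%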;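 also: plate controls were DMSO neutral control wells for no effect and unlabeled competitor peptide control wells for full effect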
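material = purified tagged CAL PDZ domain construct (CerCALP) | compound dosing = 20 µM, one dose | times = 1 h at RT | measured by = fluorescence polarization from S- and P-plane intensities, G-factor corrected | read-out = inhibition from polarization loss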
C2C12 statin: suppressors of statin myotoxicity in C2C12 myotubes, primary screen, cell-based, single point, plate reader; C2C12 myotubes + simvastatin, ATP luminescence, 48 h; scaled: DMSO 0, geranylgeraniol control 100; rescue of ATP level, % at 7.49 µM; 330,000 compounds, 0.78% hits;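 active = mean ATP rescue above about 67%, or every replicate alone reaching that limit, limit read from the data, passing the limit was not always enough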;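 also: myotubes were challenged with 10 µM simvastatin during compound exposure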
CAL PDZ FP-2: untagged CAL PDZ binding inhibitors, primary screen, biochemical, fluorescence polarization, HTS | Golgi-associated PDZ and coiled-coil motif-containing protein (Homo sapiens), Q9HD26 | purified CAL PDZ, TMR-peptide fluorescence polarization, 1 h | inhibition, % at 24.9 µM | 300,000 compounds, 0.92% hits | AID 602252, 2012;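 active = mean inhibition of at least 30% with at least half of replicates also reaching 30%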;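 also: 0% = DMSO neutral control and 100% = excess unlabeled competitor peptide PRC23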
The depositor's hits bear a star; / = no result given; + = active, no number; ! = repeats disagree. Rows were chosen to be rich in hits. Some 2% of all compounds tested hit in one or more screens of this group.

SMILES | dFosB act | S100A4 inh HTS | CDK5 inh | CAL PDZ FP-1 | C2C12 statin | CAL PDZ FP-2
Cn1nnnc1SCCOc1ccc(C#N)cc1 | -4 | / | 0 | / | 116* | 2
Cc1cc(NC(=O)c2ccc(N3C(=O)C4C5C=CC(C5)C4C3=O)cc2)no1 (stereo unspecified) | 3 | 1 | 0 | -1 | / | 4
CCCc1cc(=O)oc2cc(C)cc(OCC(=O)NCc3cccnc3)c12 | -13 | 8 | 1 | -2 | -37 | 41*
COc1ccc(C(=O)Nc2cc(OC)c(Cl)cc2OC)cc1 | 3 | -2 | 8 | -1 | / | 37*
Cn1c(-c2ccc(F)cc2)cnc1NCc1ccc(F)cc1 | -1 | / | 3 | -1 | 122* | -2
Cc1ccc(-c2ccccc2NC(=O)CS(=O)CC(=O)Nc2ccc(C)c(Cl)c2)o1 (stereo unspecified) | -2 | -3 | -2 | 0 | / | -8
COc1ccc(/C=C/C(=O)OCC(=O)c2ccccc2F)cc1 | -11 | -2 | 1 | -5 | / | -5
Cc1ccc(C2/C(=C(/O)c3cnn(-c4ccccc4)c3C)C(=O)C(=O)N2CCN2CCOCC2)o1 (stereo unspecified) | -5 | / | -1 | -1 | 126* | -3
CC(=O)c1cnn(-c2ccccc2)c1C | -1 | -7 | 0 | 0 | 3 | -2
O=C(NCc1ccco1)c1sc2cc(Cl)ccc2c1Cl | -7 | / | -1 | -3 | 3 | -3
N#CCC(=O)Nc1ccc(C(=O)NNC(=O)c2ccccc2-n2cccc2)cc1 | -3 | -5 | -1 | 0 | -5 | -7
COc1ccc(CN(C)C(=O)CNC(=O)CNC(=O)c2ccc(Cl)cc2Cl)cc1F | -7 | 3 | 1 | -1 | 0 | +
CC1CN(C(=O)c2cc(S(=O)(=O)N3CCCCC3)ccc2Cl)CC(C)O1 (stereo unspecified) | 0 | -10 | -1 | 0 | -1 | 39*
Cc1c(Br)c([N+](=O)[O-])nn1C(C)C(=O)NCc1cccs1 (stereo unspecified) | 2 | / | -1 | -2 | 18 | -1
CC(Sc1nnc2c(n1)[nH]c1ccccc12)C(=O)N(C)C1CCCCC1 (stereo unspecified) | -20 | 7 | 0 | -1 | -23 | -8
O=C(O)C(C(=O)/C=C/c1ccco1)=C1SCCS1 | -3 | / | -1 | -1 | 68* | -3
O=C(NCc1ccccc1)c1ccc(NC2=NC3CS(=O)(=O)CC3S2)cc1 (stereo unspecified) | -5 | / | 1 | -3 | 4 | -3
COc1ccc(S(=O)(=O)Nc2ccc3c(c2)CC(=O)N([C@@H](C)CO)C[C@@H](C)[C@H](CN(C)Cc2ccc(Oc4ccccc4)cc2)O3)cc1 | / | 7 | / | / | 97* | /
CCC(C)(C(=O)NC1CCCCC1)N(C)C(=O)c1ccccn1 (stereo unspecified) | 1 | / | 2 | 0 | -2 | 53*
Cc1ccc(-n2ncc3c2CCCC3NC(=O)CCc2c(C)noc2C)cc1C (stereo unspecified) | -3 | 4 | -1 | -1 | 6 | 33*
COCCOc1cc2ncnc(N3CCC(C(=O)O)CC3)c2cc1OCCOC | 2 | 1 | 0 | 0 | 8 | 164*
O=C(CCc1nnc2n(Cc3ccc(Cl)cc3)c(=O)c3ccccc3n12)N1CCN(c2ccccn2)CC1 | -4 | / | 1 | -3 | -13 | 0
O=C(Nc1cccc(C(F)(F)F)c1)Oc1ccc(Cl)c2cccnc12 | 1 | -14 | 1 | -1 | -42 | 35*
CCC(Sc1nc2ccncc2[nH]1)C(=O)Nc1ccc(C)c(Cl)c1 (stereo unspecified) | -6 | 79* | -2 | -2 | 39 | /
C[C@@H]1CN([C@@H](C)CO)C(=O)c2cc(NS(=O)(=O)c3cn(C)cn3)ccc2O[C@@H](C)CCCCO[C@@H]1CN(C)C(=O)Nc1ccc(C(F)(F)F)cc1 | / | -12 | / | / | / | /
SMILES | dFosB act | S100A4 inh HTS | CDK5 inh | CAL PDZ FP-1 | C2C12 statin | CAL PDZ FP-2
O=C(Cn1ccc([N+](=O)[O-])n1)NCc1nc2ccccc2[nH]1 | 4 | -4 | 2 | -1 | / | 44*
Cn1nnnc1Sc1ccc(C(=O)O)cc1[N+](=O)[O-] | 0 | 2 | 1 | -2 | / | -5
CC(C)CC#Cc1cnc2c(c1)C(=O)N([C@H](C)CO)C[C@@H](C)[C@@H](CN(C)C(=O)Cc1ccccc1)O2 | / | -2 | / | / | 40 | /
CCN1C(c2ccccc2)=C(c2ccccc2)S/C1=C\C=C1/SC(=S)N(C)C1=O | -13 | / | 5 | -7 | / | -7
CO[C@H]1CC[C@H]2CCOc3c(C#N)cccc3C(=O)N(C)C[C@H](c3ccccc3)CC(=O)N(C)C[C@H]1O2 | / | 121* | / | / | 5 | /
O=C(O)c1ccccc1NS(=O)(=O)c1ccc2ccccc2c1 | -3 | -4 | 0 | -3 | 3 | -7
O=C(Cn1ccc([N+](=O)[O-])n1)NCc1ccco1 | -3 | 1 | -1 | -2 | 1 | -1
C=CCNC(=O)COC(=O)/C=C/c1cccs1 | 0 | 3 | 0 | 0 | -2 | 6
Cc1sc2nc(SCC(=O)NCc3ccco3)n(Cc3ccccc3)c(=O)c2c1C | 4 | / | 0 | 0 | 114* | -1
CCS(=O)(=O)c1ncc(Cl)c(C(=O)Nc2ccccc2OC)n1 | 3 | -7 | 1 | -1 | 144* | -5
CCOc1ccc(CC(=O)NNC(=S)Nc2ccc(OC)c(OC)c2)cc1 | 0 | -1 | 0 | 0 | / | /
COc1ccc(S(=O)(=O)N2CCOC2CNC(=O)C(=O)NCc2ccncc2)cc1 (stereo unspecified) | 2 | 1 | 1 | 0 | 6 | +
O=C(O)c1cc(S(=O)(=O)Nc2cccc3ccccc23)c(Cl)cc1Cl | -4 | -8 | -2 | -2 | 75* | -5
C[C@H](CO)N1C[C@H](C)[C@H](CN(C)C(=O)NC2CCCCC2)Oc2ccc(NC(=O)Nc3ccc4c(c3)OCO4)cc2CC1=O | / | -3 | / | / | -17 | /
COc1cc(/C=C2\SC(=O)NC2=O)ccc1Oc1ccc([N+](=O)[O-])cn1 | -3 | -2 | -4 | 0 | 4 | /
C=C(C)[C@@H]1CC=C(C(=O)O)CC1 | 2 | 3 | 0 | -1 | 9 | 1
COc1ccc(C(=O)NCC(=O)NCc2ccncc2)cc1 | -2 | -1 | 1 | -3 | 1 | 124*
Nc1nc(CN2CCCCCC2)nc(Nc2ccccc2)n1 | -4 | / | / | 0 | / | -5
Cn1ncc([N+](=O)[O-])c1C(=O)Nc1ccn(Cc2ccccc2F)n1 | 1 | -4 | 0 | 0 | 2 | -1
O=C(CSc1nnc(-c2ccccn2)o1)Nc1ccccc1Cl | -1 | 1 | 5 | -2 | -9 | 0
CCc1nnc(NC(=O)CCS(=O)(=O)Cc2ccccc2)s1 | -5 | -2 | 1 | -2 | 20 | 0
Cc1ccc(C)c(Cn2c(CO)nc3ccccc32)c1 | -6 | / | 0 | -2 | 12 | 1

Bioassay records from PubChem BioAssay.
